Laboratory results reported in PubChem BioAssay AID623982 (Broad Institute, 2012).
“And” between values parts separate entries of the source, which are not always exact repeats. Identical values can stand only once. The source made the active and inactive calls.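 The calls were made as follows: active = compounds cutting fungal growth signal with fitted half-effect dose at most twice the top valid dose; inconclusive = flat curve at 30 to 70% inhibition, or poor fit; inactive = the rest.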

Assays:
[1] = tested on: C. albicans CaCi-17 growth, Alamar Blue fluorescence, 48 h; test: growth inhibition of highly fluconazole-resistant C. albicans, dose response, CaCi-17 strain, retest, dry powder, set 3 (AID 623982)
In short: (§1)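 Medium: buffered RPMI / Times: 48 h exposure, 37 °C, humidified, static / Detection: Alamar Blue fluorescence, 2 h dye incubation / Evaluation: growth inhibition indicated by fluorescence signal loss / Control set: amphotericin B at 10 µM as positive control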

[2] = as above; conditions: C. albicans CaCi-17 growth, Alamar Blue fluorescence, 48 h; at 3 µM (top of the series)
In short: as §1

**Q.** With `CCOC(=O)N1C(=O)C2(CCCCC2)N(c2ccc(F)cc2)C1=S` as the compound, how does the AC50 [1] read?
**A.** The AC50 was 783 nM.

**Q.** For `CCOC(=O)N1C(=O)C2(CCCCC2)N(c2ccc(C)cc2)C1=S`, which activity change, negative = inhibition [2] is on record?
**A.** Its activity change, negative = inhibition is 100% (inactive) and 85.9% (inactive).

**Q.** With `CCOC(=O)N1C(=O)C2(CCCCC2)N(c2ccccc2)C1=S` as the compound, how does the activity change, negative = inhibition [2] read?
**A.** The activity change, negative = inhibition was 104% (inactive).

**Q.** Which AC50 [1] does the source give for `CC1/C=C/C=C\C=C\C=C\C=C\C=C\C=C\C(O[C@H]2OC(C)C(O)C(N)C2O)CC2OC(O)(CC(O)CC(O)C(O)CCC(O)CC(O)CC(=O)OC(C)C(C)C1O)CC(O)C2C(=O)O` (stereo partly specified) here?
**A.** Its AC50 is 83.8 nM.

**Q.** Which activity change, negative = inhibition [2] does the source give for `C/C=C/[C@@H]1[C@H]2C[C@@H](C)CC[C@@H]2C(C)=C[C@H]1C(=O)c1c(O)c(-c2ccc(O)cc2)c[nH]c1=O` here?
**A.** Its activity change, negative = inhibition is 54.1% (inactive).

**Q.** Which activity change, negative = inhibition [2] does the source give for `CCOC(=O)N1C(=O)C2(CCCCC2)N(c2cccc(C)c2)C1=S` here?
**A.** The activity change, negative = inhibition was 70.9% (inactive).
